Measured values taken from ChEMBL document CHEMBL3612020.
The source made the active and inactive calls. The calls are words filed in the database; no cut-off is given here.

Experiments:
[1] = biological target: T1, D-amino-acid oxidase (Homo sapiens, UniProt P14920); experiment: Inhibition of recombinant human DAAO expressed in HEK cells using D-serine as substrate assessed as formation of alpha-keto acid, ammonia, […] after 20 mins by horseradish peroxidase/o-phenylenediamine-based assay; set-up: species or system HEK293
In short: (§1)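 Human DAAO from HEK cells: lysate in 50 mM Tris pH 8.5 with 100 µM FAD, sonicated, then ion-exchange purified with a 0–0.5 M NaCl gradient. […] Enzyme set to give 2.0 mOD/min uninhibited. Rate read as absorbance change at 411 nm. Mean ± SD of ≥4 experiments in most cases.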

[2] = Metabolic stability in mouse liver microsomes assessed as compound remaining at 5 uM after 60 mins by LC/MS/MS analysis in presence of NADPH; assay type: ADME; details: 1 h
In short: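 Mouse liver microsomes (0.5 mg/mL) with 5 µM test compound in 100 mM potassium phosphate pH 7.4 plus NADPH regenerating system (1.3 mM NADPH). Reaction started with microsomes, run in duplicate for 60 min, quenched with cold acetonitrile containing internal standard. Parent quantified by LC/MS/MS; cofactor-free controls included.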

[3] = Metabolic stability in mouse liver microsomes assessed as compound remaining at 5 uM after 60 mins by LC/MS/MS analysis in presence of UDPGA; assay type: ADME; details: 1 h
In short: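 Glucuronidation in mouse liver microsomes (0.5 mg/mL): 50 mM Tris-HCl pH 7.5, 8 mM MgCl2, 25 µg/mL alamethicin, pre-incubated at 37 °C. Started with 2 mM UDPGA (final), in duplicate, for 60 min. Quenched with cold acetonitrile plus internal standard; LC/MS/MS read-out, with cofactor-free controls.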

[4] = biological target: T1, D-amino-acid oxidase; experiment: Inhibition of DAAO (unknown origin); in short: as §1
[5] = biological target: Voltage-gated inwardly rectifying potassium channel KCNH2 (Homo sapiens, UniProt Q12809); experiment: Inhibition of human ERG up to 25 uM
Voltage-gated inwardly rectifying potassium channel KCNH2, sequence (Q12809 whole entry): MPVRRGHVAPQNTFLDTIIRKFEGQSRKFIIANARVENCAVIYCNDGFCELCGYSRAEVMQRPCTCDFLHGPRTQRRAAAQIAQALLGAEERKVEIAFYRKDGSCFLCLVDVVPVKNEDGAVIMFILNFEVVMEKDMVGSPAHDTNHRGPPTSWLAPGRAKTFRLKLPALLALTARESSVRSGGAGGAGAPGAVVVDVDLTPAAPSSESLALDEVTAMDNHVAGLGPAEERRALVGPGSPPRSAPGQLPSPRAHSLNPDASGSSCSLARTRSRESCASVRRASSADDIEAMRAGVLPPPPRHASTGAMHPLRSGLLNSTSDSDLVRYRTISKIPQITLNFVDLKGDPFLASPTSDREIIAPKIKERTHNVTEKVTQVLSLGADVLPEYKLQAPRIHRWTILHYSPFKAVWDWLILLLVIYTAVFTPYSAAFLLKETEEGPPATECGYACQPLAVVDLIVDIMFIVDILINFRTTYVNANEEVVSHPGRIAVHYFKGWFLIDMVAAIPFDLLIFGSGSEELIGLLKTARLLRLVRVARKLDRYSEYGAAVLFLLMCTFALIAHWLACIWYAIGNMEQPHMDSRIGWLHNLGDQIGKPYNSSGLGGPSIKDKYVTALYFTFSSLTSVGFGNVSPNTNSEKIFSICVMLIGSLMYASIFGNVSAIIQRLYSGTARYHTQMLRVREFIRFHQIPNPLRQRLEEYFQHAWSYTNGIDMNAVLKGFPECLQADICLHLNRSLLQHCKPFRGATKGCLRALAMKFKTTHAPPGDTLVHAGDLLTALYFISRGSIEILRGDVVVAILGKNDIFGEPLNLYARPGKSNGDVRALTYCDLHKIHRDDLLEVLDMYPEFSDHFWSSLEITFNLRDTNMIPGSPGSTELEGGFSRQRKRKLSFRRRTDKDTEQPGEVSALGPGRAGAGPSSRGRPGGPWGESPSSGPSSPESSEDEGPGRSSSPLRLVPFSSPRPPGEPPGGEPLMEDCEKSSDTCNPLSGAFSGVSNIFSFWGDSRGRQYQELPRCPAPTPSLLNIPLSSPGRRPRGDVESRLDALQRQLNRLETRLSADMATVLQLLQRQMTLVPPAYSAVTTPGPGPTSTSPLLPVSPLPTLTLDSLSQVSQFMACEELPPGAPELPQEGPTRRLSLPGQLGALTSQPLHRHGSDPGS

[6] = biological target: T2, Glutamate NMDA receptor; GRIN1/GRIN2A (Homo sapiens) (UniProt Q05586+Q12879); experiment: Inhibition of NMDA receptor phencyclidine binding site (unknown origin) at 10 uM relative to control; assay type: protein-complex assay
[7] = Terminal half life in CD1 mouse at 30 mg/kg, iv; assay type: ADME, organism-based; details: in vivo, read-out: beta t1/2 (converted)
In short: (§2)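 Male CD1 mice, n = 3 per time point, dosed iv or po. About 1 mL blood taken by cardiac puncture into heparinized tubes, kept on wet ice, centrifuged 10 min at 800 g, 4 °C. Plasma stored at −80 °C; drug levels measured by HPLC–QTOF-MS.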

[8] = AUClast in CD1 mouse at 30 mg/kg, iv; assay type: ADME, organism-based; set-up: dose 30 mg/kg, route intravenous, time 0 - last; details: in vivo; in short: as §2
[9] = Clearance in CD1 mouse at 30 mg/kg, iv; assay type: ADME, organism-based; details: in vivo; in short: as §2
[10] = biological target: T1, D-amino-acid oxidase; experiment: Competitive inhibition of recombinant human DAAO expressed in HEK cells by double reciprocal plot analysis in presence of D-serine; set-up: species or system HEK293
In short: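 hDAAO was purified from HEK cell lysate by ion-exchange FPLC. […] Activity was read as the rate of absorbance change at 411 nm. The mode of inhibition and Ki came from a double reciprocal plot.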

[11] = tested on: Salmonella typhimurium; experiment: Mutagenicity in Salmonella typhimurium TA100 by Ames test in absence of S9 mixture; assay type: toxicity, organism-based; details: salmonella enterica subsp. enterica serovar typhimurium
[12] = biological target: T2, Glutamate NMDA receptor; GRIN1/GRIN2A (Homo sapiens); experiment: Inhibition of NMDA receptor MK801 binding site (unknown origin) at 10 uM relative to control; assay type: protein-complex assay
[13] = tested on: Mus musculus; experiment: Decrease in plasma clearance of D-serine in CD1 mouse assessed as D-serine AUC (0 to 6 hrs) at 30 mg/kg, po (R[…]microg.hr/ml); assay type: functional
[14] = tested on: Mus musculus; experiment: Ratio of drug level in brain to plasma in CD1 mouse at 30 mg/kg, po; assay type: ADME, organism-based
[15] = Volume of distribution in CD1 mouse at 30 mg/kg, iv; assay type: ADME, organism-based; details: in vivo; in short: as §2
[16] = AUClast in CD1 mouse at 30 mg/kg, po; assay type: ADME, organism-based; set-up: dose 30 mg/kg, route oral, time 0 - last; details: in vivo; in short: as §2
[17] = biological target: T2, Glutamate NMDA receptor; GRIN1/GRIN2A (Homo sapiens); experiment: Inhibition of NMDA receptor glycine binding site (unknown origin) at 10 uM relative to control; assay type: protein-complex assay
[18] = biological target: T1, D-amino-acid oxidase; experiment: Inhibition of recombinant human DAAO expressed in HEK cells in presence of 10 to 100 uM of FAD; assay type: cell-based; details: HEK293
In short: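 Reactions ran in 50 mM Tris pH 8.5 with 2% DMSO final, for 20 min at room temperature. Absorbance rate was read at 411 nm. IC50 was determined with FAD raised from 10 to 100 µM.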

[19] = tested on: Mus musculus; experiment: Increase in plasma Cmax of D-serine in CD1 mouse at 30 mg/kg, po; assay type: ADME, organism-based; details: in vivo
[20] = tested on: Mus musculus; experiment: Oral bioavailability in CD1 mouse at 30 mg/kg; assay type: ADME, organism-based; details: in vivo; in short: as §2
[21] = Tmax in CD1 mouse at 30 mg/kg, po; assay type: ADME, organism-based; details: in vivo; in short: as §2
[22] = biological target: T3, MAO-B (Homo sapiens, UniProt P27338); experiment: Inhibition of MAO-B (unknown origin) at 10 uM relative to control
T3 sequence (P27338 whole entry): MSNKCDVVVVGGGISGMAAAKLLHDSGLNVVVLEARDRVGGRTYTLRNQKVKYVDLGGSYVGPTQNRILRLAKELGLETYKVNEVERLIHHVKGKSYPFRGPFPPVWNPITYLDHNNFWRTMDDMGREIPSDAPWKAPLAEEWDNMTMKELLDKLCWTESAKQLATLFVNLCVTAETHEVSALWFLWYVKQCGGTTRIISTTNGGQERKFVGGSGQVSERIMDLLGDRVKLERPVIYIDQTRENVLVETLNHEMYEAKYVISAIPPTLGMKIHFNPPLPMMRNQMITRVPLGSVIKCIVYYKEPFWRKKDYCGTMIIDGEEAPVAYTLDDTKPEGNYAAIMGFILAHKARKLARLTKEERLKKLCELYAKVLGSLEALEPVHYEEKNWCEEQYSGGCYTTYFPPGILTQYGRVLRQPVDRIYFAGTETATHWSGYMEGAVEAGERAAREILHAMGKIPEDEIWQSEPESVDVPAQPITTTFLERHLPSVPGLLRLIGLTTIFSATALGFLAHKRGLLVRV

[23] = biological target: T4, Glycine receptor subunit alpha-1 (Homo sapiens) (UniProt P23415); experiment: Inhibition of strychnine-sensitive glycine receptor (unknown origin) at 10 uM relative to control
T4 sequence (whole entry): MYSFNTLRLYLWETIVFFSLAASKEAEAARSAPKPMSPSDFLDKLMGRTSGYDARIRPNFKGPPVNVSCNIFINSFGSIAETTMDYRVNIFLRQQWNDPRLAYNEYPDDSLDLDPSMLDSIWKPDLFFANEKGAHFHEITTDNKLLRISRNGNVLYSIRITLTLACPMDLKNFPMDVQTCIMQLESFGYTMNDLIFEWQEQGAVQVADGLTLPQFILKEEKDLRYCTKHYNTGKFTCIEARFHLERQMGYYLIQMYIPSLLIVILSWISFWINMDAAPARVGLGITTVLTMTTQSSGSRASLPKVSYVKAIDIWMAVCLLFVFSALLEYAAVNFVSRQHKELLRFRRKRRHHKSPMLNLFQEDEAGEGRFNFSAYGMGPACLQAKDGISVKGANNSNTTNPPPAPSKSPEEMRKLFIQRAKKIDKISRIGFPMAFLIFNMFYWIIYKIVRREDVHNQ

[24] = biological target: T2, Glutamate NMDA receptor; GRIN1/GRIN2A (Homo sapiens); experiment: Inhibition of NMDA receptor agonist binding site (unknown origin) at 10 uM relative to control; assay type: protein-complex assay
[25] = tested on: Salmonella typhimurium; experiment: Mutagenicity in Salmonella typhimurium TA100 by Ames test in presence of S9 mixture; assay type: toxicity, organism-based; details: salmonella enterica subsp. enterica serovar typhimurium
[26] = biological target: T5, MAO-A (Homo sapiens, UniProt P21397); experiment: Inhibition of MAO-A (unknown origin) at 10 uM relative to control
T5 sequence (P21397 whole entry): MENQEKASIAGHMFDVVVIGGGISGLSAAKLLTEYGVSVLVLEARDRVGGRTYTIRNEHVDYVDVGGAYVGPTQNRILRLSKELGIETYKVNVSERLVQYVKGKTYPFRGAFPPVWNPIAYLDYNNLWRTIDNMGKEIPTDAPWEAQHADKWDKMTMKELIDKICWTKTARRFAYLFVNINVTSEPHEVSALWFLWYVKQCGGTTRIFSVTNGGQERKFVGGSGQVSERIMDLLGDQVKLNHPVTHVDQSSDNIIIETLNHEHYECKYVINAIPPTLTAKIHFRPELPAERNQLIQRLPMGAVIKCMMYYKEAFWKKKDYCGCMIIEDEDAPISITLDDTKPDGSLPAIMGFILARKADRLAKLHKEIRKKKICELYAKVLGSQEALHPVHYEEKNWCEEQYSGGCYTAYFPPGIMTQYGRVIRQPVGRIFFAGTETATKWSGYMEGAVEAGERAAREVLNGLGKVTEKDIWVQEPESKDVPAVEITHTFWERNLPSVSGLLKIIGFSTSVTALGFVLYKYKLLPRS

[27] = Cmax in CD1 mouse at 30 mg/kg, po; assay type: ADME, organism-based; set-up: dose 30 mg/kg, route oral; details: in vivo; in short: as §2

O=c1[nH]c(=O)n(CC(O)c2ccccc2)nc1O (configuration not stated)
IC50 [1]: 470 nM

O=c1[nH]c(=O)n(CCc2cccc(O)c2)nc1O
IC50 [1]: 160 nM

O=c1[nH]c(=O)n(CCn2ccc3cccnc32)nc1O
IC50 [1]: 310 nM

COc1ccccc1CCn1nc(O)c(=O)[nH]c1=O
IC50 [1]: 270 nM

O=c1[nH]c(=S)n(CCc2ccccc2)nc1O
Stability [2]: 87% | Stability [3]: >= 99%

O=C(Cn1nc(O)c(=O)[nH]c1=O)c1ccccc1
IC50 [1]: 850 nM

CO/N=C(\C(=O)N[C@@H]1C(=O)N2C(C(=O)O)=C(CSc3nc(=O)c(=O)[nH]n3C)CS[C@H]12)c1csc(N)n1 [CEFTRIAXONE]
IC50 [4]: 10000 nM

O=c1[nH]c(=O)n(CCc2ccc(F)cc2)nc1O
IC50 [1]: 50 nM

O=c1cc(CSc2ccc(Cl)c(Cl)c2)occ1O
Stability [3]: 5%

O=c1[nH]c(=O)n(Cc2ccccc2)nc1O
IC50 [1]: 5100 nM

O=c1[nH]c(=O)n(Cc2cccc3ccccc23)nc1O
inhibition (INH) [5]: Not Active | inhibition [6]: < 5% | half-life [7]: 54 min | AUC(0-t) [8]: 16300 ng·h/mL | clearance [9]: 10.2 mL/min/kg | Ki [10]: 60 nM | Activity [11]: Non-toxic | inhibition [12]: < 5% | Activity [13]: 96.9 µg·h/mL | BPR [14]: 0.01 | Vd [15]: 0.8 L/kg | AUC(0-t) [16]: 12900 ng·h/mL | inhibition [17]: 22% | inhibition [18]: Active | Stability [2]: >= 99% | Activity [19]: Not Active | F [20]: 79% | Tmax [21]: 4.8 min | Stability [3]: >= 99% | inhibition at 10 µM [22]: ≤ 5% | inhibition [23]: < 5% | inhibition [24]: < 5% | Activity [25]: Non-toxic | inhibition at 10 µM [26]: ≤ 5% | Cmax [27]: 13800 ng/mL

CC(C)CCn1nc(O)c(=O)[nH]c1=O
IC50 [1]: 260 nM

Cn1nc(O)c(=O)[nH]c1=O
IC50 [1]: 2800 nM

O=c1[nH]c(=O)n(CCc2ccccc2O)nc1O
IC50 [1]: 90 nM

O=c1[nH]c(=O)n(CCc2cccc(C(F)(F)F)c2)nc1O
IC50 [1]: 100 nM

O=c1[nH]c(=O)n(CCc2ccccn2)nc1O
IC50 [1]: 760 nM

O=c1[nH]c(=O)n(Cc2ccc3ccccc3c2)nc1O
IC50 [1]: 220 nM
